Most compounds without a hit are left out; they make up all but 11% or so of the library.
WT yeast gro inh = growth inhibition of WT yeast, mitochondrial fusion screen; mitochondrial fusion phenotypic screen, WT strain; inhibition, % at 10 µM; 190,000 compounds, 2.1% hits; AID 1362; in the data active = inhibition above about 58%; tested in S. cerevisiae
L major viab = Leishmania major promastigote growth inhibition; Leishmania major promastigotes, resazurin fluorescence viability; inhibition, % at 10 µM; 200,000 compounds, 9% hits;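 note: promastigotes grown with compound for 44 hours at 28 °C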
Diaphorase inh = inhibits diaphorase or chemically oxidizes, flagging diaphorase assay artifacts; diaphorase resazurin-to-resorufin fluorescence, NADH, 16 min; bacterial (C. kluyveri) enzyme, not human; inhibition, % at 20 µM; 190,000 compounds, 0.69% hits; AID 1217;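 active = primary screen inhibition at 20 µM above a set limit, cut at about 50% in these data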
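Detection: fluorescence of resorufin formed from resazurin, Ex 544/Em 590 nm; test system: Clostridium kluyveri diaphorase enzyme; amount: 0.14 U/mL diaphorase, enzyme working solution; times: 16-min room-temperature incubation before reading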
G6PDH counter = L. mesenteroides G6PDH inhibition counter-screen; Purified L. mesenteroides G6PDH, diaphorase/resazurin coupled fluorescence, 45 min; inhibition, % at 5 µM; 200,000 compounds, 0.12% hits; AID 1020
Diaph act CS = counter-screen for diaphorase-based assays: diaphorase activators and chemical reducers | Diaphorase/resazurin coupled assay, resorufin fluorescence, 16 min; stronger effect = higher value; 1 = vehicle wells, 0 = NADH-free wells | activation factor at 20 µM | 190,000 compounds, 0.005% hits | AID 1229;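 active = diaphorase activity raised at least twofold by the compound at 20 µM; inactive = activation factor below 2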
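Material: bacterial diaphorase enzyme (C. kluyveri); amount: enzyme 0.07 U/mL final; reagent: NADH substrate 0.114 mM plus resazurin dye 0.1 mM, final; doses: single compound dose of 20 µM, 1% DMSO final; timing: 16 min enzyme reaction, ambient temperature; measured by: fluorescence of resorufin, 544 nm excitation, 590 nm emission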
Hits are given with their value; - = inactive; . = no result given. Cut-off read from the data, not from the text of the source, unless noted: active = inhibition above about 50%; inactive = the rest.

SMILES	WT yeast gro inh	L major viab	Diaphorase inh	G6PDH counter	Diaph act CS
COc1cccc2c1NC(C(=O)O)C1CC=CC21 (stereo not drawn)	-	-	92.6	-	-
N#CCCN1CCN(Cc2cc(-c3ccccc3)ccc2O)CC1	-	91.0	-	-	-
N#CCCn1cc(/C=N/NC(N)=S)c(-c2ccc(-c3ccccc3)cc2)n1	-	-	-	-	-
CC(C)CCNC(=O)CCSCCC(=O)NCCC(C)C	-	-	-	-	-
CCN(CC)c1ccc(C(=S)NC2CCCCC2)cc1	73	-	-	-	-
O=C(Nc1ccc2snnc2c1)N1CCSCC1	-	-	-	-	-
CNS(=O)(=O)c1cccc(C(=O)OCC(=O)C23CC4CC(CC(C4)C2)C3)c1	-	-	-	-	-
CCOC(=O)C1CCN(Cc2ccc(N(C)C)cc2)CC1	-	-	-	-	-
O=C(O)c1cccc(N2C(=O)/C(=C/c3ccc(SCc4ccc(Cl)cc4)o3)SC2=S)c1	-	-	62	-	-
Cc1cccc(CN2CCCC(C(=O)c3ccc4c5c(cccc35)CC4)C2)n1 (stereo not drawn)	-	53	-	-	-
O=S(=O)(O)c1ccc(N2N=C(c3ccccc3)CC2c2ccccc2)cc1 (stereo not drawn)	-	-	-	-	-
C=CCNC(=O)COC(=O)COc1ccc(Cl)cc1	-	-	-	-	-
O=c1[nH]c(=O)c2ncc(-c3ccc(Cl)cc3)nc2[nH]1	-	80	-	-	-
COc1ccc(C(=O)/C=C/Nc2ccc(S(=O)(=O)Nc3onc(C)c3C)cc2)cc1	-	66.3	-	-	-
CC(NC(=O)COc1ccccc1-c1ccccc1)c1ccccc1 (stereo not drawn)	71	-	-	-	-
Cc1ccc2[nH]cc(CCNC(=O)CN3C(=O)c4ccccc4C3=O)c2c1	-	-	-	-	-
N#Cc1c2c(c(NCCCN3CCOCC3)n3c1nc1ccccc13)CCC2	-	63	-	-	-
COc1ccc(NC(=S)NNC(=O)COc2ccc(Cl)cc2Cl)cc1	69	-	-	-	-
O=C(N1CCCCC1)N1CCN(C(c2ccccc2)c2ccccc2)CC1	-	-	-	-	-
COc1ccccc1N1CCN(Cc2cc(Br)c(O)c3ncccc23)CC1	-	100.4	58.2	-	-
CC(C)CC(=O)NC(c1cccs1)c1ccc2cccnc2c1O (stereo not drawn)	-	99.8	.	-	.
CC1=C(C(=O)OC(C)C)C(c2cccs2)NC(=S)N1 (stereo not drawn)	-	-	-	-	-
Cc1ccc(C(=O)Nc2ccc(S(=O)(=O)N3CCOCC3)cc2)cc1	-	-	-	-	-
Cc1ccc(Cl)cc1N1CCN(C(=O)Cc2ccc(-n3c(=O)[nH]c4ccsc4c3=O)cc2)CC1	-	57	-	-	-
Cc1ccccc1NC(=S)NCc1ccccc1	-	59	-	-	-
SMILES	WT yeast gro inh	L major viab	Diaphorase inh	G6PDH counter	Diaph act CS
CCCCC(NS(=O)(=O)c1ccc(OC)cc1)C(=O)O (stereo not drawn)	-	-	-	-	-
COc1ccc(-c2[nH]ncc2C=O)cc1	-	-	-	-	-
COc1ccc(CC(=O)Nc2nnc(C)s2)cc1	-	-	-	-	-
O=C(NC1CCCCC1)C(c1cccnc1)N(C(=O)CCl)c1ccccc1Cl (stereo not drawn)	-	68	-	-	-
O=C(/C=C/c1ccccc1)N1CCN(CC(O)COc2ccccc2)CC1 (stereo not drawn)	-	78	-	-	-
O=C(Oc1ccc(Br)cc1)c1n[nH]c(=O)c2ccccc12	-	-	-	-	-
Cc1cc(Cl)c(OCCCn2ccnc2)c(Br)c1	-	-	-	-	-
Oc1ccc(N2CCN(C(=S)NCCc3ccccc3)CC2)cc1	-	98.4	-	-	-
CCN1CCN(S(=O)(=O)c2ccc3ccccc3c2)CC1	-	-	-	-	-
CN1CCN(C(=O)c2cc(COc3c(F)cccc3F)on2)CC1c1ccccc1 (stereo not drawn)	79.5	-	.	-	.
CC(C)c1ccc(-c2nc(N3CCCCC3)[nH]c(=O)c2C#N)cc1	-	-	-	-	-
CC(=O)Nc1ccc(OCC(=O)N2CCC(Cc3ccccc3)CC2)cc1	-	-	-	-	-
CCOc1ccccc1N1CCN(C(=O)c2ccc3[nH]c4c(c3c2)CCCC4)CC1	58.4	-	-	-	-
CC(C)(C)N(NC(=O)OCc1ccccc1)C(=O)c1ccccc1Cl	-	-	-	-	-
O=C1NC(=O)/C(=C\c2ccc(O)cc2O)S1	-	-	82	-	-
CCOC(=O)c1cc2c(=O)n3ccccc3nc2n(C(C)C)c1=NC(=O)c1ccncc1	-	52	65	-	-
S=C(Nc1ccccc1)NC1CCN(Cc2ccccc2)CC1	-	90.8	-	-	-
Cc1cc(N)n2nc(-c3ccccc3)cc2n1	-	54.9	-	-	-
CC(=O)Nc1ccc(S(=O)(=O)N2CCN(C(=O)c3cccnc3)CC2)cc1	-	-	-	-	-
O=C1c2ccccc2NC(c2ccc(-c3ccc(Br)cc3)o2)N1O (stereo not drawn)	-	99	-	-	-
COc1cc(Cl)cc(/C=N/NC(N)=O)c1O	-	-	-	54	-
CC(=O)NC(CC(=O)N(C)Cc1cccc(Cl)c1Cl)c1ccccc1 (stereo not drawn)	-	-	-	-	-
COc1ccc(C(NC(C)=O)c2ccc3cccnc3c2O)c(OC)c1 (stereo not drawn)	-	.	-	-	-
Cc1cc2ncn(/N=C/c3ccc([N+](=O)[O-])o3)c2cc1C	-	99	-	-	-
COc1ccc(Nc2nc(NC(C)(C)C)nc(N3CCCC3)n2)c(OC)c1	84	96	-	-	-
SMILES	WT yeast gro inh	L major viab	Diaphorase inh	G6PDH counter	Diaph act CS
O=C(Nc1ccc(N2CCN(C(=O)c3ccc(Cl)cc3)CC2)cc1)c1ccc2c(c1)OCCO2	-	-	-	-	-
COc1ccc(/C=C2\N=C(SC)SC2=O)cc1OC	-	-	-	-	-
O=C(c1sc2ccccc2c1Cl)N(Cc1ccco1)C1CCS(=O)(=O)C1 (stereo not drawn)	-	96	-	-	-
O=C(c1ccc2c(c1)OCO2)C1CCCN(Cc2cccn2-c2cccnc2)C1 (stereo not drawn)	-	94	-	-	-
CCc1ccc(CN(C)CC(=O)Nc2sccc2C#N)cc1	-	-	-	-	-
Cc1cccc(NC(=S)NN(Cc2ccccc2)c2ccccc2)c1C	-	56	-	-	-
CC(C)Cc1nc(N2CCN(C(=O)c3ccccc3)CC2)c(C#N)c2c1CCC2	73	-	-	-	-
O=S(=O)(c1ccc(-c2csc(=Nc3ccccc3)n2CCCN2CCOCC2)cc1)N1CCOCC1	-	94	-	-	-
OCCN(CCO)CC(O)COc1ccc(C23CC4CC(CC(C4)C2)C3)cc1 (stereo not drawn)	95	100	-	-	-

Compound activity (PubChem)
